According to publication PMC3159890 (Frontiers in Pharmacology, 2011):

Key:
Type in all cases: cell-based
[1] = molecular target: T1, wt-CFTR (Homo sapiens, UniProt P13569); test: whole-cell patch-clamp on wt-CFTR-CHO cells
Outline: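 CHO cells stably expressing wt-CFTR, kept in α-MEM-GlutaMAX with 7% FBS and 100 μM methotrexate, were plated in 35-mm dishes. Whole-cell currents sampled at 3 kHz. Holding potential −40 mV, with pulses −100 to +100 mV in 20 mV steps. Capacitance obtained from a 10 mV hyperpolarization; currents normalized per pF. Stimulation with forskolin 1 μM plus test compound 10 μM. Time course: amplitude at +40 mV plotted every 10 s.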

[2] = molecular target: wild-type CFTR (Homo sapiens, UniProt P13569); test: iodide efflux in NuLi-1 cells
Outline: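 NuLi-1 cells (non-CF human bronchial epithelium, wild-type CFTR) cultured on collagen type VI-coated flasks in BEGM at 37°C, 5% CO2, media changed every 2 days, and seeded in 24-well plates. Iodide efflux stimulated by forskolin 10 μM plus test compound 100 μM. CFTR-inh172 10 μM was present in loading solution and efflux buffer.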

[3] = molecular target: F508del-CFTR (Homo sapiens, UniProt P13569, DEL508-508); test: iodide efflux in CuFi-1 cells
Outline: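 CuFi-1 cells (F508del/F508del, CF bronchial epithelium) grown on collagen type VI-coated flasks in BEGM at 37°C, 5% CO2, media renewed every 2 days, then seeded in 24-well plates. F508del-CFTR rescued by 24 h at 27°C or 24 h at 37°C with miglustat. Iodide efflux stimulated by forskolin 10 μM plus test compound 100 μM. Chloride transport inhibitors, when used, were present in loading solution and efflux buffer.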

[4] = system: wt-CFTR-CHO cells; test: MTT cytotoxicity assay; conditions: 100 μM, 24 h
Outline: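 wt-CFTR-CHO cells in α-MEM-GlutaMAX with 7% FBS and 100 μM methotrexate, exposed 24 h at 37°C to 100 μM test compound; MTT done the next day. PBS wash, then MTT (0.5 mg/ml in PBS) for 4 h at 37°C. Formazan dissolved in DMSO; OD read at 570 nm against 630 nm reference. Mean of three replicates, as percentage of control.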

[5] = molecular target: T1, wt-CFTR; test: iodide efflux in wt-CFTR-CHO cells
Outline: (§1)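 Stably transfected CHO cells (wt-CFTR or G551D-CFTR, methotrexate-selected) seeded in 24-well plates and loaded with 125I; efflux sampled robotically. Rate k = ln(125It1/125It2)/(t1–t2); response = kpeak − kbasal (min−1). Concentration-response curves expressed as percentage of maximal activation. Chloride transport inhibitors, when used, were present in both loading and efflux buffers.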

[6] = system: cAMP levels in wt-CFTR-CHO cells; test: cAMP-Screen ELISA determination of cAMP; conditions: RP193 100 μM alone or with forskolin 1 μM, 10 min
Outline: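 wt-CFTR-CHO cells incubated with agents for 10 min at 37°C. Reactions then stopped and intracellular cAMP quantified by cAMP-Screen ELISA, following the kit instructions.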

[7] = system: CHO-K1; test: whole-cell patch-clamp on CHO-K1 cells; conditions: forskolin 1 μM; RP193 10 μM
Outline: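 Whole-cell clamp, seals 5–10 GΩ. Pipette (mM): Cs-aspartate/CsCl, 1 EGTA, 10 TES, 3 MgATP, pH 7.2. Bath (mM): 145 NaCl, 4 CsCl, 1 CaCl2, 1 MgCl2, 10 glucose, 10 TES, pH 7.4. Held at −40 mV, stepped −100 to +100 mV in 20 mV increments; sampled at 3 kHz. Currents normalised to capacitance (pA/pF); time course read at +40 mV every 10 s.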

[8] = molecular target: T1, wt-CFTR; test: single-channel cell-attached patch-clamp on wt-CFTR-CHO cells
Outline: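 Cell-attached single-channel recordings on wt-CFTR-CHO cells at room temperature, seals 10–20 GΩ. Bath received forskolin 1 μM, then test compound 10 μM. Pipette (mM): 150 NaCl, 2 MgCl2, 10 TES, pH 7.4. Bath (mM): 145 NaCl, 4 KCl, 2 MgCl2, 10 TES, pH 7.4. Sampled at 3 kHz, filtered at 100 Hz (eight-pole Bessel). Potential = bath minus pipette.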

[9] = molecular target: G551D-CFTR (Homo sapiens, UniProt P13569, G551D); test: iodide efflux in G551D-CFTR-CHO cells
Outline: as §1

[10] = system: primary cultures of human bronchial epithelial cells (HBEC); test: Ussing chamber short-circuit current in primary HBEC cultures; conditions: amiloride 10 μM, luminal bath
Outline: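 Primary non-CF bronchial epithelial cells (three lung-resection donors), enzymatically isolated, grown to confluence on permeable collagen supports. Mounted in Ussing chambers in KBR at 37°C, gassed 95% O2-5% CO2. After 20–30 min equilibration and 10 min basal: amiloride 10 μM apical, forskolin 1 μM both sides, test compound basolateral, with 10–15 min stabilisation between additions. ΔIsc = plateau minus pre-addition value; Rt from +2 mV pulses every 90 s.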

O=C(O)c1ccc(/C=C2\SC(=S)N(c3cccc(C(F)(F)F)c3)C2=O)cc1 [CFTR-inh172, reference compound]
whole-cell current amplitude at +40 mV after inhibitor ([1]; CFTR-inh172 10 μM added after fsk 1 μM + RP193 10 μM): 8.2 ± 5.2 pA/pF
inhibition of RP193-stimulated iodide efflux in NuLi-1 cells ([2]; CFTR-inh172 10 μM): abolished
inhibition of RP193-induced iodide efflux in CuFi-1 cells ([3]; miglustat-treated cells, CFTRinh-172 10 μM, data not shown): fully inhibited

CCCCc1c(-c2ccc(O)cc2)[nH]c2nccnc12 [RP107, 7-n-butyl-6-(4-hydroxyphenyl)[5H]-pyrrolo[2,3-b]pyrazine]
cytotoxicity (cell viability, MTT) [4]: significantly higher cytotoxicity compared to the control conditions

Br.CCCCc1c(-c2cccc(O)c2)[nH]c2nccnc12 [RP146, 7-n-Butyl-6-(3-hydroxyphenyl)-5H-pyrrolo[2,3-b]pyrazine hydrobromide]
EC50 [5]: 97 µM
cytotoxicity (cell viability, MTT) [4]: significantly higher cytotoxicity compared to the control conditions

Br.CCCCc1c(-c2ccccc2O)[nH]c2nccnc12 [RP173, 7-n-Butyl-6-(2-hydroxyphenyl)-5H-pyrrolo[2,3-b]pyrazine hydrobromide]
cytotoxicity (cell viability, MTT) [4]: significantly higher cytotoxicity compared to the control conditions

CCCCc1c(-c2ccc(F)cc2)[nH]c2nccnc12 [RP185, 7-n-butyl-6-(4-fluorophenyl)-5H-pyrrolo[2,3-b]pyrazine]
EC50 [5]: 78 µM
cytotoxicity (cell viability, MTT) [4]: not cytotoxic

CCCCc1c(-c2ccccc2F)[nH]c2nccnc12 [RP193, 7-n-butyl-6-(2-fluorophenyl)-5H-pyrrolo[2,3-b]pyrazine]
stimulation of CFTR-dependent iodide efflux ([5]; RP193 100 μM without forskolin, wt-CFTR-CHO cells): no stimulation of CFTR activity
cytotoxicity (cell viability, MTT) [4]: not cytotoxic
dependence of CFTR potentiation on intracellular cAMP levels [6]: independent of intracellular cAMP levels
time to significant increase of the whole-cell current ([1]; RP193 10 μM in presence of forskolin 1 μM): 5 to 7 min
whole-cell current amplitude at +40 mV ([1]; RP193 10 μM in the presence of 1 μM fsk): 113.8 ± 15.1 pA/pF
effect on whole-cell current in CHO-K1 [7]: no effect
single-channel CFTR activity, cell-attached ([8]; RP193 10 μM in bath, in presence of forskolin 1 μM): progressive and sustained CFTR activity was recorded
average unitary conductance ([8]; forskolin 1 μM + RP193 10 μM, n = 4): 8.1 ± 0.0 pS
stimulation of iodide efflux in NuLi-1 cells ([2]; RP193 100 μM in presence of forskolin 10 μM): stimulated CFTR in NuLi-1 cells
stimulation of iodide efflux in CuFi-1 cells ([3]; cells 24 h at 27°C, RP193 100 μM in presence of forskolin 10 μM): iodide efflux significantly higher than with forskolin alone
stimulation of iodide efflux in CuFi-1 cells ([3]; cells cultivated at 37°C, RP193 100 μM + forskolin 10 μM): did not stimulate iodide efflux
stimulation of iodide efflux in CuFi-1 cells ([3]; cells non-treated with miglustat): no effect
stimulation of iodide efflux in G551D-CFTR-CHO cells ([9]; RP193 10 μM in presence of forskolin 10 μM, n = 4): stimulated an efflux
stimulation of iodide efflux in G551D-CFTR-CHO cells ([9]; RP193 alone, not shown): did not have any effect

N=C(N)NC(=O)c1nc(Cl)c(N)nc1N [amiloride]
change in Isc [10]: −29.5 ± 4.5 μA/cm^2

C=C[C@@]1(C)CC(=O)[C@]2(O)[C@@]3(C)[C@@H](O)CCC(C)(C)[C@@H]3[C@H](O)[C@H](OC(C)=O)[C@@]2(C)O1 [forskolin, reference compound]
whole-cell current amplitude at +40 mV ([1]; forskolin 1 μM alone): 18.4 ± 6.2 pA/pF
effect on whole-cell current in CHO-K1 [7]: no effect
stimulation of iodide efflux in G551D-CFTR-CHO cells ([9]; forskolin 10 μM alone, compared to basal state): No significant stimulation
